ΔTm data for 7 compounds are collected here from ChEMBL document CHEMBL1137056, “Synthesis of fluorinated analogues of SJG-136 and their DNA-binding potential” (Bioorg Med Chem Lett, 2004).

Common to all, as to type: functional
The species entered for assay [1] is Bos taurus. Nature of the assay: Increase in melting point temperature after 36 hr of incubation [1:5] as measurement of DNA binding affinity using calf thymus DNA. In outline: (§1)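 Thermal denaturation of calf thymus DNA, 100 µM DNA with 20 µM ligand (1:5 ligand:DNA molar ratio). Buffer was aqueous 10 mM sodium phosphate with 1 mM EDTA, pH 7.00. Mixtures were incubated at 37°C for the stated time, then the shift in helix melting temperature versus DNA alone was recorded. DNA-only Tm is the mean of 10 determinations.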

The species named for assay [2] is Bos taurus. The assay is described as follows: Increase in melting point temperature after 0h of incubation [1:5 ratio] as measurement of DNA binding affinity using calf thymus DNA. Summed up:
as §1

The species entered for assay [3] is Bos taurus. Nature of the assay: Increase in melting point temperature after 18 hr of incubation [1:5] as measurement of DNA binding affinity using calf thymus DNA. In outline: as §1

With `COc1cc2c(cc1O)N=C[C@@H]1CCCN1C2=O`, the ΔTm – broadly, the shift of the melting midpoint relative to a reference – in the assay listed under Bos taurus [1] is 0.7 °C; in the assay filed under Bos taurus [2] it was 0.3 °C; in the assay filed under Bos taurus [3], 0.7 °C.
Turning to `COc1cc2c(cc1OCCCCOc1cc3c(cc1OC)C(=O)N1CC(=C(F)F)C[C@H]1C=N3)N=C[C@@H]1CC(=C(F)F)CN1C2=O`, the thermal shift (ΔTm) in the assay listed under Bos taurus [1] worked out at 6.5 °C; in the assay listed under Bos taurus [2] it was 2.1 °C; in the assay filed under Bos taurus [3], 5.2 °C.
In the same order, the values of `COc1cc2c(cc1OCCCOc1cc3c(cc1OC)C(=O)N1CC(=C(F)F)C[C@H]1C=N3)N=C[C@@H]1CC(=C(F)F)CN1C2=O` are 24.9 °C, 20.8 °C and 24.6 °C.
In the same order, the values of `COc1cc2c(cc1OCCCOc1cc3c(cc1OC)C(=O)N1CCC[C@H]1C=N3)N=C[C@@H]1CCCN1C2=O` are 15.7 °C, 10.2 °C and 15.1 °C.
Regarding `COc1cc2c(cc1OCCCCCOc1cc3c(cc1OC)C(=O)N1CC(=C(F)F)C[C@H]1C=N3)N=C[C@@H]1CC(=C(F)F)CN1C2=O`, the ΔTm in the assay filed under Bos taurus [1] was found to be 21.3 °C; in the assay listed under Bos taurus [2], 16.2 °C; in the assay filed under Bos taurus [3], 19.2 °C.
Consider `C=C1C[C@H]2C=Nc3cc(OCCCOc4cc5c(cc4OC)C(=O)N4CC(=C)C[C@H]4C=N5)c(OC)cc3C(=O)N2C1`, for which the ΔTm is 25.7 °C in the assay listed under Bos taurus [2] and 33.6 °C in the assay filed under Bos taurus [3].
For `COc1cc2c(cc1O)N=C[C@@H]1CC(=C(F)F)CN1C2=O`, the shift in melting temperature (ΔTm) in the assay filed under Bos taurus [1] was determined as 2.2 °C; in the assay filed under Bos taurus [2] it was 1 °C; in the assay filed under Bos taurus [3], 1.7 °C.
